Where a chain is given by its changes, count along the chain named.
Legend:
[1] = target: T1, Muscarinic acetylcholine receptor M2 (Homo sapiens, UniProt P08172); assay: Inhibitory activity against [3H]quinuclidinyl Benzilate binding to Muscarinic acetylcholine receptor M2 in the absence of GTP
T1 sequence (P08172 whole entry): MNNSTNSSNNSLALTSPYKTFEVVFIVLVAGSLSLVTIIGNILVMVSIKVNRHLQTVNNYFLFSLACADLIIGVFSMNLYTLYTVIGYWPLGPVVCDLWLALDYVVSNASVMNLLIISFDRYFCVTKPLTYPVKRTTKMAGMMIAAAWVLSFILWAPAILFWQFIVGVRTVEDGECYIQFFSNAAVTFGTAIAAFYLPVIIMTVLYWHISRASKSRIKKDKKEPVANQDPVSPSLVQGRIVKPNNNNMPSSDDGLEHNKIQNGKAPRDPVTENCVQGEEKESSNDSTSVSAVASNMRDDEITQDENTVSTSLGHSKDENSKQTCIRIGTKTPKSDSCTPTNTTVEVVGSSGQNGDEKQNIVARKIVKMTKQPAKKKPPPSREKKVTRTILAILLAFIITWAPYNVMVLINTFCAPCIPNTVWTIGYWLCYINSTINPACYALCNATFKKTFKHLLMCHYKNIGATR
In short: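 Membranes from CHO cells expressing human M2 receptor. Competition against 0.1 nM [3H]quinuclidinyl benzilate in 25 mM sodium phosphate pH 7.4, 5 mM MgCl2, without or with 10 μM GTP; 30 min at 37 °C, triplicate. Nonspecific binding with 1 μM atropine. Filtration, scintillation counting.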

[2] = target: T2, Muscarinic acetylcholine receptor M1 (Rattus norvegicus, UniProt P08482); assay: Affinity versus [3H]oxotremorine M (agonist) binding to Muscarinic acetylcholine receptor M1 in Rat Cerebral Cortical Membranes, (Kd=[…])
T2 sequence (P08482 whole entry): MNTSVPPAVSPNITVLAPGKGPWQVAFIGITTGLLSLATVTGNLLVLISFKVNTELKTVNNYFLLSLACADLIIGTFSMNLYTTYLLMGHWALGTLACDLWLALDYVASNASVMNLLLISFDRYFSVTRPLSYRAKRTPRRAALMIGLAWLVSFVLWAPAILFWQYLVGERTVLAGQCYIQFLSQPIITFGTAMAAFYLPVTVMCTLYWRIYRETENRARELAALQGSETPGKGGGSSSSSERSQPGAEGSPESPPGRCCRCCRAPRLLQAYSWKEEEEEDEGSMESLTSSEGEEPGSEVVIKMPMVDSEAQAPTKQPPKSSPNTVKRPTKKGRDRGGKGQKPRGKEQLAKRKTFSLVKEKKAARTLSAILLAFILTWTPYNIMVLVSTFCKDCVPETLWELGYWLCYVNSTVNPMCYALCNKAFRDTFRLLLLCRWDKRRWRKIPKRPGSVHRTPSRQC

[3] = target: T2, Muscarinic acetylcholine receptor M1; assay: Inhibition of binding of [3H]quinuclidinyl benzilate to Muscarinic acetylcholine receptor M1 in rat cerebral cortical membranes; format: cell membranes, Membrane
In short: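 Rat cerebral cortex membranes were homogenised in 50 mM Tris-HCl pH 7.4 and diluted in HEPES binding buffer. They were incubated with 0.2 nM [3H]quinuclidinyl benzilate in 20 mM HEPES pH 7.4 with 10 mM MgCl2 and 100 mM NaCl for 30 min at 37 °C, in triplicate. Nonspecific binding used 1 µM atropine. Filtration was followed by scintillation counting.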

[4] = target: T3, Muscarinic acetylcholine receptor M1 (Homo sapiens, UniProt P11229); assay: Inhibition of binding of [3H]quinuclidinyl benzilate to muscarinic receptors in membranes of CHO cells transfected with Muscarinic acetylcholine receptor M1; format: cell membranes
T3 sequence (P11229 whole entry): T2 sequence (P08482 whole entry) with V5A, S254T, S309P, K320R, G337A, V413I
In short: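 Membranes from CHO cells expressing human M1 receptor, harvested at 80-100% confluence. Competition against 0.2 nM [3H]quinuclidinyl benzilate in 25 mM sodium phosphate pH 7.4 with 5 mM MgCl2; 30 min at 37 °C, triplicate. Nonspecific binding with 10 μM atropine. Filtration and scintillation counting.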

[5] = target: T2, Muscarinic acetylcholine receptor M1; assay: Inhibition of binding of [3H]quinuclidinyl benzilate to Muscarinic acetylcholine receptor M1 in rat cerebral cortical membranes at 100 uM concentration; format: cell membranes, Membrane
In short: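 Rat cortical membranes with 0.2 nM [3H]quinuclidinyl benzilate in HEPES pH 7.4 with 10 mM MgCl2 and 100 mM NaCl, 30 min at 37 °C, triplicate. Atropine 1 µM defined nonspecific binding. Percent inhibition was read at 100 µM test agent; mean ± SEM, n = 4.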

CC(=O)OC1CC2CCCC1N2 (stereo not given)
IC50 [1]: 0.017 µM | Ki [2]: 0.0056 µM | Ki [3]: 21 µM | Ki [4]: 21 µM | Ki [5]: 22 µM
